Source: ChEMBL document CHEMBL3272149, “Synthesis and antibacterial activity of some derivatives of tolypomycinone. Relationship between structure and activity in ansamycins” (J Med Chem, 1977)
≈ marks a conversion by molar mass, not a printed value. Calls of active or inactive are those of the source. The calls are words filed in the database; no cut-off is given here.

What was measured:
Staphylococcus aureus [1] = experiment: Antibacterial activity against Staphylococcus aureus 209 P(FDA) assessed as inhibition of visible growth after 24 hrs by serial dilution method; format: functional
Klebsiella pneumoniae = experiment: Antibacterial activity against Klebsiella pneumoniae Ottaviani assessed as inhibition of visible growth after 24 hrs by serial dilution method; format: functional
Escherichia coli = experiment: Antibacterial activity against Escherichia coli MC/35 assessed as inhibition of visible growth after 24 hrs by serial dilution method; format: functional; settings: MC/35, 24 h
[2] = tested on: Salmonella enterica subsp. enterica serovar Paratyphi B; experiment: Antibacterial activity against Salmonella paratyphi B 0248 K assessed as inhibition of visible growth after 24 hrs by serial dilution method; format: functional
How it was run: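 Broth tube serial dilution in Brain Heart Infusion medium; inoculum 10^6 cells/mL; incubation 24 h at 35 °C; MIC taken as the lowest antibiotic concentration that prevented visible growth.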

Staphylococcus aureus [3] = experiment: Antibacterial activity against Staphylococcus aureus 209 P(FDA) assessed as inhibition of visible growth in simulated gastric juice at pH 1.3 after 1 to 4 hrs by serial dilution method; format: functional, organism-based
How it was run: (§1)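 Compound dissolved in simulated gastric juice (pH 1.3) or simulated intestinal juice (pH 8.3). Samples were withdrawn at 1, 2 and 4 h and assayed for residual inhibitory activity against Staphylococcus.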

[4] = Stability in simulated gastric juice at pH 1.3; format: ADME; settings: simulated gi fluid; how it was run: as §1
[5] = Stability in simulated intestinal juice at pH 8.3; format: ADME; settings: simulated gi fluid; how it was run: as §1
Staphylococcus aureus [6] = experiment: Antibacterial activity against Staphylococcus aureus 209 P(FDA) assessed as inhibition of visible growth in simulated intestinal juice at pH 8.3 after 1 to 4 hrs by serial dilution method; format: functional, organism-based; how it was run: as §1

Question: Which results are given for `CO[C@H]1/C=C/O[C@@]2(C)Oc3c(C)c(O)c4c(c3C2=O)C(=O)C(NCCc2ccccn2)=C(NC(=O)/C(C)=C\C(=O)[C@@H]2C[C@@H]2[C@H](O)[C@@H](C)[C@@H](O)[C@@H](C)[C@H](OC(C)=O)[C@@H]1C)C4=O`?
Answer: MIC (Staphylococcus aureus [1]): < 0.005 µg/mL; MIC (Klebsiella pneumoniae): 25 µg/mL (≈ 30.1 µM); MIC (Escherichia coli): 6 µg/mL (≈ 7.23 µM); MIC [2]: 12 µg/mL (≈ 14.5 µM)

Question: With `CO[C@H]1/C=C/O[C@@]2(C)Oc3c(C)c(O)c4c(c3C2=O)C(=O)C(N(C)C)=C(NC(=O)/C(C)=C\C(=O)[C@@H]2C[C@@H]2[C@H](O)[C@@H](C)[C@@H](O)[C@@H](C)[C@H](OC(C)=O)[C@@H]1C)C4=O` as the compound, how does the MIC (Staphylococcus aureus [1]) read?
Answer: 0.025 µg/mL (≈ 0.0332 µM)

Question: And the MIC (Klebsiella pneumoniae)?
Answer: 100 µg/mL (≈ 133 µM)

Question: And the MIC (Escherichia coli)?
Answer: 50 µg/mL (≈ 66.4 µM)

Question: What about the MIC [2] of the same compound?
Answer: 100 µg/mL (≈ 133 µM)

Question: With `CO[C@H]1/C=C/O[C@@]2(C)Oc3c(C)c(O)c4c(c3C2=O)C(=O)C(NCC2CCCN(C)C2)=C(NC(=O)/C(C)=C\C(=O)[C@@H]2C[C@@H]2[C@H](O)[C@@H](C)[C@@H](O)[C@@H](C)[C@H](OC(C)=O)[C@@H]1C)C4=O` (stereo partly drawn) as the compound, how does the MIC (Staphylococcus aureus [1]) read?
Answer: 0.025 µg/mL (≈ 0.0299 µM)

Question: What about the MIC (Klebsiella pneumoniae) of the same compound?
Answer: 12 µg/mL (≈ 14.4 µM)

Question: What about the MIC (Escherichia coli) of the same compound?
Answer: 12 µg/mL (≈ 14.4 µM)

Question: And the MIC [2]?
Answer: 12 µg/mL (≈ 14.4 µM)

Question: With `CO[C@H]1/C=C/O[C@@]2(C)Oc3c(C)c(O)c4c(c3C2=O)C(=O)C(NCCc2c[nH]cn2)=C(NC(=O)/C(C)=C\C(=O)[C@@H]2C[C@@H]2[C@H](O)[C@@H](C)[C@@H](O)[C@@H](C)[C@H](OC(C)=O)[C@@H]1C)C4=O` as the compound, how does the MIC (Staphylococcus aureus [1]) read?
Answer: 0.05 µg/mL (≈ 0.0611 µM)

Question: What about the MIC (Klebsiella pneumoniae) of the same compound?
Answer: 12 µg/mL (≈ 14.7 µM)

Question: And the MIC (Escherichia coli)?
Answer: 50 µg/mL (≈ 61.1 µM)

Question: What about the MIC [2] of the same compound?
Answer: 12 µg/mL (≈ 14.7 µM)

Question: For `CO[C@H]1/C=C/O[C@@]2(C)Oc3c(C)c(O)c4c(c3C2=O)C(=O)C(NCc2ccc3c(c2)OCO3)=C(NC(=O)/C(C)=C\C(=O)[C@@H]2C[C@@H]2[C@H](O)[C@@H](C)[C@@H](O)[C@@H](C)[C@H](OC(C)=O)[C@@H]1C)C4=O`, which MIC (Staphylococcus aureus [1]) is on record?
Answer: < 0.005 µg/mL

Question: And the MIC (Klebsiella pneumoniae)?
Answer: > 100 µg/mL

Question: What about the MIC (Escherichia coli) of the same compound?
Answer: > 100 µg/mL

Question: What about the MIC [2] of the same compound?
Answer: 100 µg/mL (≈ 116 µM)

Question: Which inhibition (Staphylococcus aureus [3]) does the source give for `CO[C@H]1/C=C/O[C@@]2(C)Oc3c(C)c(O)c4c(c3C2=O)C(=O)C(NCCN2CCOCC2)=C(NC(=O)/C(C)=C\C(=O)[C@@H]2C[C@@H]2[C@H](O)[C@@H](C)[C@@H](O)[C@@H](C)[C@H](OC(C)=O)[C@@H]1C)C4=O` here?
Answer: Active

Question: What about the MIC (Staphylococcus aureus [1]) of the same compound?
Answer: < 0.005 µg/mL

Question: What about the MIC (Klebsiella pneumoniae) of the same compound?
Answer: 50 µg/mL (≈ 59.7 µM)

Question: And the MIC (Escherichia coli)?
Answer: 12 µg/mL (≈ 14.3 µM)

Question: What about the MIC [2] of the same compound?
Answer: 12 µg/mL (≈ 14.3 µM)

Question: What about the Stability [4] of the same compound?
Answer: Stable

Question: And the Stability [5]?
Answer: Stable

Question: What about the inhibition (Staphylococcus aureus [6]) of the same compound?
Answer: Active

Question: For `CO[C@H]1/C=C/O[C@@]2(C)Oc3c(C)c(O)c4c(c3C2=O)C(=O)C(NCCCO)=C(NC(=O)/C(C)=C\C(=O)[C@@H]2C[C@@H]2[C@H](O)[C@@H](C)[C@@H](O)[C@@H](C)[C@H](OC(C)=O)[C@@H]1C)C4=O`, which MIC (Staphylococcus aureus [1]) is on record?
Answer: 0.025 µg/mL (≈ 0.0319 µM)

Question: And the MIC (Klebsiella pneumoniae)?
Answer: 25 µg/mL (≈ 31.9 µM)

Question: What about the MIC (Escherichia coli) of the same compound?
Answer: 12 µg/mL (≈ 15.3 µM)

Question: And the MIC [2]?
Answer: 12 µg/mL (≈ 15.3 µM)

Question: Which MIC (Staphylococcus aureus [1]) does the source give for `COc1cc(CNC2=C3NC(=O)/C(C)=C\C(=O)[C@@H]4C[C@@H]4[C@H](O)[C@@H](C)[C@@H](O)[C@@H](C)[C@H](OC(C)=O)[C@H](C)[C@@H](OC)/C=C/O[C@@]4(C)Oc5c(C)c(O)c(c(c5C4=O)C2=O)C3=O)ccc1O` here?
Answer: < 0.005 µg/mL

Question: And the MIC (Klebsiella pneumoniae)?
Answer: 100 µg/mL (≈ 116 µM)

Question: What about the MIC (Escherichia coli) of the same compound?
Answer: 100 µg/mL (≈ 116 µM)

Question: And the MIC [2]?
Answer: 100 µg/mL (≈ 116 µM)

Question: For `CO[C@H]1/C=C/O[C@@]2(C)Oc3c(C)c(O)c4c(c3C2=O)C(=O)C(NCc2ccccn2)=C(NC(=O)/C(C)=C\C(=O)[C@@H]2C[C@@H]2[C@H](O)[C@@H](C)[C@@H](O)[C@@H](C)[C@H](OC(C)=O)[C@@H]1C)C4=O`, which MIC (Staphylococcus aureus [1]) is on record?
Answer: < 0.005 µg/mL

Question: What about the MIC (Klebsiella pneumoniae) of the same compound?
Answer: 12 µg/mL (≈ 14.7 µM)

Question: And the MIC (Escherichia coli)?
Answer: 6 µg/mL (≈ 7.35 µM)

Question: And the MIC [2]?
Answer: 25 µg/mL (≈ 30.6 µM)

Question: For `CO[C@H]1/C=C/O[C@@]2(C)Oc3c(C)c(O)c4c(c3C2=O)/C(=N/[C@@H]2CC[C@@H](O)O[C@H]2C)C=C(NC(=O)/C(C)=C\C(=O)[C@@H]2C[C@@H]2[C@H](O)[C@@H](C)[C@@H](O)[C@@H](C)[C@H](OC(C)=O)[C@@H]1C)C4=O`, which MIC (Staphylococcus aureus [1]) is on record?
Answer: 0.025 µg/mL (≈ 0.0304 µM)

Question: And the MIC (Klebsiella pneumoniae)?
Answer: 100 µg/mL (≈ 122 µM)

Question: And the MIC (Escherichia coli)?
Answer: > 100 µg/mL

Question: And the MIC [2]?
Answer: > 100 µg/mL

Question: What does the source list for `CO[C@H]1/C=C/O[C@@]2(C)Oc3c(C)c(O)c4c(c3C2=O)C(=O)C(NCc2ccn(C)c2)=C(NC(=O)/C(C)=C\C(=O)[C@@H]2C[C@@H]2[C@H](O)[C@@H](C)[C@@H](O)[C@@H](C)[C@H](OC(C)=O)[C@@H]1C)C4=O`?
Answer: MIC (Staphylococcus aureus [1]): 0.005 µg/mL (≈ 0.00611 µM); MIC (Klebsiella pneumoniae): 12 µg/mL (≈ 14.7 µM); MIC (Escherichia coli): 12 µg/mL (≈ 14.7 µM); MIC [2]: 12 µg/mL (≈ 14.7 µM)
